Cardio protect – cardioprotection against H2O2-induced cell death, primary screen, uHTS, H9c2 cells, ATPLite luminescence; H9c2 cardiomyocytes, H2O2 injury protection, 2 h; protection from H2O2 cell death, % at 20 µM; 0.63% of 360,000 active;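 active means compounds giving at least 50% protection of heart cells from peroxide-induced death in the single-dose screen, raw or plate-pattern-corrected value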
FAS TE block – FAS thioesterase domain inhibitors, primary screen, biochemical, fluorescence intensity, uHTS | Fatty acid synthase (Homo sapiens), P49327 | recombinant FAS-TE, OMFH fluorogenic substrate, fluorescence endpoint | inhibition, % at 15 µM | 0.67% of 360,000 active | AID 602261, 2012;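 active means compounds whose normalised, plate-corrected inhibition of enzyme fluorescence in the single-dose primary screen is 50% or more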
iPSC survival up – enhancers of single-cell hiPSC survival, primary screen, ATPlite luminescence. 100% = ROCK inhibitor wells, 0% = DMSO. AID 602274, 2012. survival enhancement, % at 20 µM. 0.044% of 360,000 active; in the data active means survival enhancement above about 18%;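 further: cells exposed to compounds for 16 hours before the ATP read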
GRIN3A LBD mod – binders of NR3A ligand-binding domain, primary screen, biophysical, differential scanning fluorimetry, uHTS; Glutamate receptor ionotropic, NMDA 3A (GRIN3A) ligand-binding domain; 2.5% of 340,000 active; NR3A LBD differential scanning fluorimetry, Tm shift; 0% = protein alone, 100% = glycine-bound protein; Tm shift relative to glycine control, % at 25 µM;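 active means melting temperature shift of at least 10% of the positive control shift, at one fixed dose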
SENP1 FRET inh – human SENP1 catalytic domain inhibitors, primary screen, biochemical, FRET, uHTS | recombinant SENP1 catalytic domain, CyPet-SUMO1-YPet FRET cleavage | 0.21% of 360,000 active | Sentrin-specific protease 1 (Homo sapiens), Q9P0U3 | AID 624204, 2012 | inhibition, % at 10 µM;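 active means inhibition at least 30% at 10 µM, raw YFP signal under a set limit, fluorescence ratio 0.5 to 1.5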
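Controls: no-enzyme wells low, DMSO-plus-enzyme wells high control. Test system: human recombinant His6-tagged SENP1 catalytic domain enzyme. Reagent: SFCypet-SUMO1-SFYpet FRET protein substrate, 25 nM final. Doses: one dose per compound, 10 µM, 0.5% DMSO. Detection: FRET, CFP and YFP emission. Timing: 50 min reaction at room temperature.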
Arr AP2 block – inhibitors of beta-arrestin/AP2 binding, primary screen, biochemical, GPCR trafficking, flow cytometry. 0.31% of 340,000 active. beta-arrestin 1 C-terminal peptide binding to AP2 beta2-adaptin appendage (human). inhibition, % at 10 µM. FITC-arrestin peptide / GST-AP2 beads; AP2 beta2 appendage carries R879A mutation;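 active means inhibition above a set limit, near 3 SD of compounds lacking own fluorescence, cut at about 54% in these data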
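System: GST-tagged AP2 beta2-adaptin appendage (R879A) on 4 µm glutathione beads / Reagent: FITC-arrestin peptide, 50 nM / Detection: HyperCyt-sampled flow cytometry, FL1 channel, ex 488/em 535 nm / Timing: 12 min plus 1 h, RT / Buffer or medium: PBS plus Tween 20 (0.05%) and BSA (0.1%)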
FAS-TE inh conf – FAS thioesterase domain inhibitors, confirmation, biochemical, fluorescence intensity, single concentration; inhibition, % at 15 µM; recombinant FAS-TE, OMFH fluorogenic substrate; 45% of 2,300 active; shares compounds with FAS TE block; AID 624325, 2012;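 active means compounds inhibiting the enzyme by at least 50% at 15 µM in any one of the replicates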
Hits are given with their value; . = inactive; / = not tested or not shown. Sampled rows, rich in hits. Any-hit rate of the full collection: about 4%.

SMILES	Cardio protect	FAS TE block	iPSC survival up	GRIN3A LBD mod	SENP1 FRET inh	Arr AP2 block	FAS-TE inh conf
Cc1ccc(-c2csc(Nc3ccc(S(N)(=O)=O)cc3)n2)o1	.	.	.	.	.	.	/
CC(=O)OCCNc1cc(Sc2nc3ccccc3[nH]2)c2nonc2c1[N+](=O)[O-]	.	76	.	.	.	.	72
COc1ccc(CN2C(=O)C(CC(=O)NCCCCc3ccccc3)CC(C(=O)N(C)C)=C2C)cc1 (centres undefined)	.	.	.	/	.	/	/
CCC1=NN(C(=O)c2cccc(Br)c2)C(O)(c2ccc(Br)cc2)C1 (centres undefined)	.	52	.	.	.	.	.
Cc1ccc(F)cc1C(=O)N1CCCCC1c1cc(C(=O)Nc2ccc(F)c(Cl)c2)no1 (centres undefined)	.	.	.	/	.	/	/
Cc1ccc(S(=O)(=O)c2c(C(=O)c3ccccc3)cnc3cc4c(cc23)OCCO4)cc1	.	70	.	.	.	/	.
O=C(c1ccc2c(c1)OCO2)N1CCC2(CC1)Oc1ccc(F)cc1C(=O)C21CC(c2ccccc2)=NO1 (centres undefined)	.	67	.	.	.	/	.
COC(=O)c1cccc(NC(=O)c2cc3ccccc3o2)c1	.	.	.	.	.	.	/
COc1ccc(-c2cccc(N3CCN(c4ccccn4)CC3)n2)cc1OC	.	.	.	/	.	/	/
CCCCNC(=O)C1(C)CCN1C(=O)c1cccc(OC(C)=O)c1C (centres undefined)	.	.	.	/	.	/	/
C=CCn1c(=N)c(S(=O)(=O)c2ccc(C)c(C)c2)cc2c(=O)n3ccccc3nc21	.	54	.	.	.	.	.
O=C(Nc1ccccc1)C(Cl)C(=O)c1ccccc1 (centres undefined)	.	51	.	.	.	.	.
O=C(COC(=O)c1cc([N+](=O)[O-])ccc1N1CCOCC1)Nc1cc(F)ccc1F	.	85	.	.	.	.	51
COc1ccc(C2=NN(C(=O)CSc3nc(=O)n4cccc(C)c4n3)C(c3ccc(C)cc3)C2)cc1 (centres undefined)	.	90	.	.	.	.	.
CCSc1ccc(C(=O)NCC(=O)O)cc1	.	.	.	.	.	.	/
COc1ccc(OC)c(COC(=O)c2cc([N+](=O)[O-])ccc2N2CCOCC2)c1	.	54	.	.	.	.	51
Cc1cccc(COCC(CC(C)C)N2CCN(C(=O)c3ccc(C(C)(C)C)cc3)CCC2=O)c1 (centres undefined)	.	59	.	.	.	.	56
CCOC(=O)c1cc2c(=O)n3ccccc3nc2n(C(C)C)c1=NC(=O)c1c(-c2c(F)cccc2Cl)noc1C	.	94	.	.	.	.	.
CC(C)c1ccc(CSc2ccc(S(=O)(=O)N3CCOCC3)cn2)cc1	.	69	.	.	.	.	36
O=[N+]([O-])c1ccc(CSc2ccc(S(=O)(=O)N3CCOCC3)cn2)cc1	.	53	.	.	.	.	55
Clc1ccc(-n2cnc3c(Cl)ncnc32)cc1Cl	.	.	.	.	.	.	/
Cc1[nH][nH]c(=O)c1C(c1ccc(-c2cccc(Cl)c2)o1)c1c(C)[nH][nH]c1=O	.	54	.	.	.	.	.
Cc1onc(-c2ccccc2)c1C(=O)n1nnc2ccccc21	.	52	.	.	.	.	51
O=C(/C=C/c1ccco1)Nc1ccc2c(c1)OCO2	.	.	.	.	.	.	/
Nc1ncnc2c1ccn2[C@H]1CN(Cc2ccc3c(c2)OCO3)C[C@@H](COC(=O)c2ccccc2)O1	.	.	.	/	.	/	/
SMILES	Cardio protect	FAS TE block	iPSC survival up	GRIN3A LBD mod	SENP1 FRET inh	Arr AP2 block	FAS-TE inh conf
Cc1ccc(S(=O)(=O)N(C(=O)c2ccncc2)c2ccc(OC(=O)c3ccncc3)c3ccccc23)cc1	.	57	.	.	.	.	.
COc1cccc(C(=O)N/N=C2\SCC(=O)N2Cc2ccc3c(c2)OCO3)c1	.	.	.	.	.	.	/
CC(C)Oc1cccc(C(=O)Nc2nnc([C@@H]3C[C@H](O)[C@@H](CO)O3)s2)c1	.	.	.	/	.	/	/
Cc1cccc(C)c1NC(=O)C1(C)CN(S(C)(=O)=O)CC(=O)N1CCc1ccc(O)cc1 (centres undefined)	/	/	/	/	.	/	/
CCOC(=O)c1cc2c(=O)n3ccccc3nc2n(CC2CCCO2)c1=NC(=O)/C=C/c1ccccc1 (centres undefined)	.	80	.	.	.	.	83
O=C(Nc1cccc(C(F)(F)F)c1)c1cccnc1NCCc1ccccc1	.	53	.	28	.	.	.
CNC(=O)C1Cc2c(-c3ccc(Cl)cc3)ccnc2O1 (centres undefined)	.	.	.	/	.	/	/
Cc1[nH][nH]c(=O)c1C(c1ccc(-c2cccc(C(=O)O)c2)o1)c1c(C)[nH][nH]c1=O	.	.	.	.	.	.	/
COC(=O)/C=C1\SC(=Nc2ccccc2)NC1=O	.	.	.	.	.	.	/
Cc1ccccc1Cn1c(C)nc2ccc([N+](=O)[O-])cc2c1=O	.	61	.	.	.	.	51
O=C(COC(=O)c1cc([N+](=O)[O-])ccc1N1CCCC1)Nc1ccccc1OC(F)F	.	56	.	.	.	.	43
C/C=C/C=C/C(=O)OC(C)C(=O)Nc1cc([N+](=O)[O-])ccc1OC (centres undefined)	.	73	.	.	.	.	60
C=CCC[C@@H](Cc1ccc(F)cc1)C(=O)OC[C@@H](NC(=O)[C@@H](CC=C)CC(=O)N[C@@H](CO)Cc1ccccc1)C(C)(C)C	.	.	.	.	.	.	/
COc1ccc(C)cc1S(=O)(=O)N(CC(=O)Nc1cc([N+](=O)[O-])ccc1C)c1ccc(C)c(C)c1	.	65	.	.	.	.	.
